Assay results: ChEMBL document CHEMBL4265981, “Design, synthesis, and biological evaluation of novel pan agonists of FFA1, PPARγ and PPARδ” (Eur J Med Chem, 2018)

How the values were obtained:
[1] = biological target: T1, Free fatty acid receptor 1 (Homo sapiens, UniProt O14842); assay: Agonist activity at human FFA1 expressed in CHO cells assessed as increase in intracellular Ca2+ flux after 1 hr by Fluo4-AM dye based FLIPR assay; type: functional, cell-based
How it was run: (§1)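 CHO cells stably expressing human FFA1, seeded 16 h at 37 °C, washed with HBSS, then loaded 1 h at 37 °C with Fluo 4-AM (2.5 μg/mL), 2.5 mmol/L probenecid and 0.1% fatty acid-free BSA. Intracellular Ca2+ flux read by FLIPR after compound addition at various concentrations.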

[2] = biological target: T2, Peroxisome proliferator-activated receptor alpha (Homo sapiens, UniProt Q07869); assay: Agonist activity at human GAL4 fused PPARalpha-LBD expressed in human HepG2 cells after 18 hrs by luciferase reporter gene assay; type: cell-based
T2 sequence (Q07869 whole entry): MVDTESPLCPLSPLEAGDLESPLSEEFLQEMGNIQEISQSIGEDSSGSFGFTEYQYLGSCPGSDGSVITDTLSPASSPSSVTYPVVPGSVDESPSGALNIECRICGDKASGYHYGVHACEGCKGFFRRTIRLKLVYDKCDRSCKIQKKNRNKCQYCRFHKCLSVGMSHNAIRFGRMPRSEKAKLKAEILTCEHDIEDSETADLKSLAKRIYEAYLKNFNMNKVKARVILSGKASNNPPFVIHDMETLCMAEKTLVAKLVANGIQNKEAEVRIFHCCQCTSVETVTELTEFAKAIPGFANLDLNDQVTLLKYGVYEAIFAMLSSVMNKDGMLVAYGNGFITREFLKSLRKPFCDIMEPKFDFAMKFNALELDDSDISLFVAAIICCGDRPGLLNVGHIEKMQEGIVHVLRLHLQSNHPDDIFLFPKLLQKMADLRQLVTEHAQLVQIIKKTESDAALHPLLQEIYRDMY
How it was run: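 HepG2 cells plated 1 day ahead in antibiotic-free MEM, then run by the same GAL4 protocol: pBIND-PPAR construct plus pG5Luc reporter transfection, 18 h compound exposure at various concentrations. Firefly/renilla luciferase ratio scaled between no-compound and reference-agonist controls. EC50 is the mean of three determinations.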

[3] = biological target: T3, Peroxisome proliferator-activated receptor gamma (Homo sapiens, UniProt P37231); assay: Agonist activity at human GAL4 fused PPARgamma-LBD expressed in HEK293 cells after 18 hrs by luciferase reporter gene assay; type: cell-based
T3 sequence (P37231 whole entry): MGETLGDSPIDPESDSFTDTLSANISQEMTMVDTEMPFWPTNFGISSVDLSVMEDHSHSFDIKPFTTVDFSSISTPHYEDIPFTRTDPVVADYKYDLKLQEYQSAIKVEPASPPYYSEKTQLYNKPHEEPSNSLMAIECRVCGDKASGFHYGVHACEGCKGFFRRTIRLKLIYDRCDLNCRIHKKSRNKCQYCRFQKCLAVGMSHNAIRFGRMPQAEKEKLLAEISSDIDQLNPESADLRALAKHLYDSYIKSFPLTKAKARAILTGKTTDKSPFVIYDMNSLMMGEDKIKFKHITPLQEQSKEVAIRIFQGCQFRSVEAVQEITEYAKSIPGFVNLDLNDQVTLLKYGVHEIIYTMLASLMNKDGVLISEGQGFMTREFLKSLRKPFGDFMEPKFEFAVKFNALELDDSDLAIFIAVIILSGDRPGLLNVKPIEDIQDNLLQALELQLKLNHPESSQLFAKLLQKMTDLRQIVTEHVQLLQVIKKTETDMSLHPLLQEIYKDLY
How it was run: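 HEK293 cells plated 1 day ahead in antibiotic-free DMEM, transiently transfected with pBIND-PPARγ plus pG5Luc reporter (25 ng/well each). After 24 h, compounds added at various concentrations for 18 h. Dual firefly/renilla luciferase read-out, firefly normalized to renilla. % activation scaled between no-compound control and reference agonist; EC50 is the mean of three determinations.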

[4] = biological target: T4, Peroxisome proliferator-activated receptor delta (Homo sapiens, UniProt Q03181); assay: Agonist activity at human GAL4 fused PPARdelta-LBD expressed in HEK293 cells after 18 hrs by luciferase reporter gene assay; type: cell-based
T4 sequence (Q03181 whole entry): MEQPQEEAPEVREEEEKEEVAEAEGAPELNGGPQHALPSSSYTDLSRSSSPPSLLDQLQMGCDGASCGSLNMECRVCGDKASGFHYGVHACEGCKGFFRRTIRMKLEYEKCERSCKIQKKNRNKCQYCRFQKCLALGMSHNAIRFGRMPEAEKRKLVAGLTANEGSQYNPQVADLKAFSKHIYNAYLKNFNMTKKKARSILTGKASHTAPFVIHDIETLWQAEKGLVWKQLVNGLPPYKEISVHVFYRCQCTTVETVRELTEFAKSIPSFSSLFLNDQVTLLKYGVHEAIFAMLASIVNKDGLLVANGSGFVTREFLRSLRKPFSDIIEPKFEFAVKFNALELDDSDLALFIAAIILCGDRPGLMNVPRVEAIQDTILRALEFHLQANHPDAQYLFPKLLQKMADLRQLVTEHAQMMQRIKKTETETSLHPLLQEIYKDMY

Mus musculus [5] = assay: Hypoglycemic activity in ICR mouse assessed as decrease in plasma glucose level administered orally 30 mins prior to glucose load and measured after 120 mins by OGTT; type: functional, organism-based
How it was run: (§2)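 Male ICR mice (18–22 g), acclimatized 1 week. Single oral dose (10, 30, 100 or 20 mg/kg) in 0.5% carboxymethylcellulose/methylcellulose vehicle, given 30 min before an oral glucose load of 3 g/kg. Blood glucose measured by test strip at −30, 0, 15, 30, 60 and 120 min. AUC0–120 min compared with vehicle.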

Mus musculus [6] = assay: Hypoglycemic activity in ICR mouse assessed as decrease in blood glucose AUC (0 to 120 mins) at 10 mg/kg, po administered 30 mins prior to glucose load by OGTT relative to control; type: functional; set-up: scale not given: the % may be the effect or the level left; how it was run: as §2
Mus musculus [7] = assay: Hypoglycemic activity in ICR mouse assessed as decrease in blood glucose AUC (0 to 120 mins) at 30 mg/kg, po administered 30 mins prior to glucose load by OGTT relative to control; type: functional; set-up: scale not given: the % may be the effect or the level left; how it was run: as §2
Mus musculus [8] = assay: Hypoglycemic activity in ICR mouse assessed as decrease in blood glucose AUC (0 to 120 mins) at 100 mg/kg, po administered 30 mins prior to glucose load by OGTT relative to control; type: functional; set-up: scale not given: the % may be the effect or the level left; how it was run: as §2
Mus musculus [9] = assay: Hypoglycemic activity in ob/ob mouse assessed as decrease in blood glucose AUC (0 to 120 mins) at 100 mg/kg, po bid administered via gavage for 5 days starting at 30 mins prior to glucose load by OGTT relative to control; type: functional; set-up: scale not given: the % may be the effect or the level left
How it was run: (§3)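 Male ob/ob mice, six weeks old, acclimatized 1 week. Dosed by gavage twice daily for 5 days with 100 or 40 mg/kg, or with 0.5% methylcellulose vehicle. OGTT on days 0 and 5: overnight fast, dose, then oral glucose 3 g/kg 30 min later. Tail-tip blood glucose by strip at −30, 0, 15, 30, 60 and 120 min. n = 6/group, mean ± SD, Student's t test.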

Mus musculus [10] = assay: Hypoglycemic activity in ob/ob mouse assessed as decrease in blood glucose AUC (0 to 120 mins) at 100 mg/kg, po bid administered via gavage 30 mins prior to glucose load by OGTT relative to control; type: functional; set-up: scale not given: the % may be the effect or the level left; how it was run: as §3
Mus musculus [11] = assay: Hypoglycemic activity in ICR mouse assessed as decrease in blood glucose AUC (0 to 120 mins) at 20 mg/kg, po administered 30 mins prior to glucose load by OGTT relative to control; type: functional; set-up: scale not given: the % may be the effect or the level left; how it was run: as §2
Mus musculus [12] = assay: Hypoglycemic activity in ob/ob mouse assessed as decrease in blood glucose AUC (0 to 120 mins) at 40 mg/kg, po bid administered via gavage for 5 days starting at 30 mins prior to glucose load by OGTT relative to control; type: functional; set-up: scale not given: the % may be the effect or the level left; how it was run: as §3
Mus musculus [13] = assay: Hypoglycemic activity in ob/ob mouse assessed as decrease in blood glucose AUC (0 to 120 mins) at 40 mg/kg, po bid administered via gavage 30 mins prior to glucose load by OGTT relative to control; type: functional; set-up: scale not given: the % may be the effect or the level left; how it was run: as §3
[14] = biological target: T1, Free fatty acid receptor 1; assay: Agonist activity at FFA1 (unknown origin); type: functional; how it was run: as §1

T1 sequence (O14842 whole entry): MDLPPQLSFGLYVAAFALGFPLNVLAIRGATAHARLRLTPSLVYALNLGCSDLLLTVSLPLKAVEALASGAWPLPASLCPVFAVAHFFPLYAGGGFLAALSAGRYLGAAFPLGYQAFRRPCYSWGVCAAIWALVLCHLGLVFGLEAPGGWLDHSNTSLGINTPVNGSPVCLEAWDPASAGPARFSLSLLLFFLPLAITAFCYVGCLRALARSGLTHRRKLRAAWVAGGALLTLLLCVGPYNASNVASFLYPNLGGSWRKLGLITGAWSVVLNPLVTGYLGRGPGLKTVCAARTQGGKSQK

Row | SMILES | EC50 [1] | EC50 [2] | EC50 [3] | EC50 [4] | also measured
1 | Cc1ccc(OCCCOc2ccc3c(c2)OCC3CC(=O)O)cc1 (stereo unspecified) | 7.62 µM | > 10 µM | 1.81 µM | 1.95 µM | –
2 | O=C(O)CC1COc2cc(OCCCOc3cccc(Cl)c3)ccc21 (stereo unspecified) | 3.07 µM | > 10 µM | 1.69 µM | 2.16 µM | –
3 | Cc1cccc(OCCCOc2ccc3c(c2)OCC3CC(=O)O)c1 (stereo unspecified) | 3.59 µM | > 10 µM | 1.75 µM | 2.42 µM | –
4 | CC(C)(C)c1cccc(OCCOc2ccc3c(c2)OCC3CC(=O)O)c1 (stereo unspecified) | 3.85 µM | > 10 µM | 2.03 µM | 9.57 µM | –
5 | O=C(O)C[C@@H]1CCc2cc(OCCCOc3ccccc3)ccc21 | > 10 µM | > 10 µM | > 10 µM | 0.17 µM | –
6 | O=C(O)CC1COc2cc(OCCOc3ccccc3)ccc21 (stereo unspecified) | > 10 µM | > 10 µM | 7.75 µM | 7.93 µM | –
7 | Cc1ccccc1OCCCOc1ccc2c(c1)OCC2CC(=O)O (stereo unspecified) | > 10 µM | > 10 µM | 2.02 µM | 1.93 µM | –
8 | O=C(O)C[C@@H]1COc2cc(OCCCOc3cccc(Cl)c3)ccc21 | 2.38 µM | > 10 µM | 1.43 µM | 1.75 µM | Activity (Mus musculus [5]): Dose-dependent effect; Activity (Mus musculus [6]): 1.1%; Activity (Mus musculus [7]): 8.1%; Activity (Mus musculus [8]): 18.6%; Activity (Mus musculus [9]): 17.3%; Activity (Mus musculus [10]): 7.6%
9 | Cc1cc(OCCCOc2ccc(-c3ccccc3)cc2)ccc1OCC(=O)O | > 10 µM | 5.26 µM | 4.56 µM | 1.52 µM | –
10 | Cc1cc(OCCCOc2cccc(Cl)c2)ccc1OCC(=O)O | > 10 µM | > 10 µM | 1.54 µM | 1.73 µM | –
11 | O=C(O)CC1COc2cc(OCCCOc3cccc(-c4ccccc4)c3)ccc21 (stereo unspecified) | 2.76 µM | > 10 µM | 1.85 µM | 5.49 µM | –
12 | O=C(O)CC1COc2cc(OCCCOc3ccc(-c4ccccc4)cc3)ccc21 (stereo unspecified) | 4.26 µM | 7.31 µM | 2.97 µM | 1.98 µM | –
13 | O=C(O)CC1COc2cc(OCCCOc3cccc(Br)c3)ccc21 (stereo unspecified) | 3.45 µM | > 10 µM | 1.67 µM | 2.37 µM | –
14 | Cc1cc(OCCCS(C)(=O)=O)cc(C)c1-c1cccc(COc2ccc3c(c2)OC[C@H]3CC(=O)O)c1 | – | – | – | – | Activity (Mus musculus [11]): -26.9%; Activity (Mus musculus [12]): 20.2%; Activity (Mus musculus [13]): 13.1%
15 | O=C(O)COc1ccc(OCCCOc2cccc(Cl)c2)cc1F | 8.45 µM | > 10 µM | 3.17 µM | 3.35 µM | –
16 | O=C(O)CC1COc2cc(OCCCOc3ccccc3F)ccc21 (stereo unspecified) | > 10 µM | > 10 µM | 2.67 µM | 2.09 µM | –
17 | [2H]C([2H])(Cc1ccc(OCCCOc2cccc(Cl)c2)cc1)C(=O)O | 3.28 µM | > 10 µM | 1.92 µM | 4.56 µM | –
18 | CC(C)(C)c1cccc(OCCCOc2ccc3c(c2)OCC3CC(=O)O)c1 (stereo unspecified) | 3.02 µM | > 10 µM | 1.75 µM | 4.84 µM | –
19 | O=C(O)CC1COc2cc(OCCCOc3ccccc3)ccc21 (stereo unspecified) | > 10 µM | > 10 µM | 5.26 µM | 3.26 µM | –
20 | O=C(O)CS(=O)(=O)c1ccc(OCCCOc2cccc(Cl)c2)cc1 | > 10 µM | > 10 µM | > 10 µM | > 10 µM | –
21 | CC#C[C@@H](CC(=O)O)c1ccc(OCCCOc2cccc(Cl)c2)cc1 | – | – | – | – | EC50 [14]: 0.01 µM
